# EBI2 block = blocks human EBI2 receptor beta-arrestin signaling | inhibition, % at 5 µM | 0.81% of 360,000 active | P32249 | EBI2 beta-arrestin recruitment, luminescence, 7a,25-OHC stimulated; in the data active means inhibition above about 38%;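 further: enzyme fragment complementation signal reports receptor beta-arrestin coupling in cells; 0% = agonist plus DMSO wells and 100% = wells without agonist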
# CCR6 antag = CCR6 (human) receptor antagonism; P51684; CHO-K1 CCR6 PathHunter beta-arrestin, luminescence, CCL20-stimulated; inhibition, % at 20 µM; 0.49% of 340,000 active; AID 493098;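 active means compounds whose inhibition of the agonist-driven luminescence signal at 20 µM reaches about 50%, limit read from the data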;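 further: cells stimulated with CCL20 at 14 nM final; plate controls were DMSO with CCL20 for no effect and DMSO without agonist for full effect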
# APJ antag = APJ receptor antagonism; P35414; CHO-K1 APJ beta-arrestin complementation, luminescence; AID 2521; 0.32% of 330,000 active; inhibition, % at 20 µM;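 active means inhibition above about 40% at 20 µM, limit read from the data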;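 further: cells challenged with 10 nM apelin-13 agonist together with compound; plate controls were apelin-13 plus DMSO wells for no effect and DMSO wells lacking apelin-13 for full effect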
# APJ agonist = agonists of human APJ apelin receptor. P35414. CHO-K1 APJ PathHunter beta-arrestin, luminescence; 0% DMSO wells, 100% apelin. activation, % at 20 µM. 0.11% of 330,000 active;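 active means activation more than six SD over the plate average, tested at 20 µM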;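 further: 0% = DMSO alone and 100% = apelin-13 at 10 nM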
#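 Test system: CHO-K1 APJ beta-arrestin complementation cell line. Amount: cell density 1000 per well. Controls: DMSO negative, 10 nM Apelin-13 positive. Signal: luminescent beta-gal fragment complementation, chemiluminescent substrate. Read-out basis: agonist-driven arrestin binding to APJ. Timing: compound stimulation 90 min at 25 °C, detection 60 min.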
# CXCR6 inh = CXCR6 (human) receptor inhibition; CHO-K1 PathHunter CXCR6 beta-arrestin, luminescence; AID 602244; inhibition, % at 20 µM; 0.36% of 360,000 active; O00574; in the data active means inhibition above about 34%, passing the limit was not always enough;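 further: antagonist mode with CXCL16 agonist at 10 nM final; 0% = 10 nM CXCL16 with DMSO and 100% = unstimulated wells without agonist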
# Target sequence (O00574 whole entry, looked up): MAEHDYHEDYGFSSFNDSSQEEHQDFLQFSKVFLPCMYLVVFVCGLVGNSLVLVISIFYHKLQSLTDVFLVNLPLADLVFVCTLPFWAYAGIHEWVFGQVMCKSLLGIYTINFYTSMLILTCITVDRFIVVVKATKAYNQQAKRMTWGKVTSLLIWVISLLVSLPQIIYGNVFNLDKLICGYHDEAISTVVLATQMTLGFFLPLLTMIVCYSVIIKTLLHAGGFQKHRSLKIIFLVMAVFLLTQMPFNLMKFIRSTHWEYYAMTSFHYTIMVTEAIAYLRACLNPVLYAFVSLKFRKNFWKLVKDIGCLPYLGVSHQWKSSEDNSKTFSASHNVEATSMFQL
# EBI2 antag conf = EBI2 (human) antagonism, single concentration confirmation. 29% of 2,400 active. shares compounds with EBI2 block. inhibition, % at 5 µM. EBI2 beta-arrestin luminescence, 7a,25-OHC antagonism;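 active means inhibition of at least 50%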
# EBI2 ag = counter-screen for EBI2 antagonists: EBI2 agonist activity. EBI2-expressing cells, agonist mode, luminescence, 60 min; 0% vehicle, 100% 7α,25-dihydroxycholesterol control. activation, % at 5 µM. shares compounds with EBI2 block. 2,400 tested, under 10 active;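 active means activation of at least 50%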
# bGal cs = counter-screen for EBI2 antagonists: E. coli beta-galactosidase inhibition; shares compounds with EBI2 block; purified beta-galactosidase, luminescent Galacton Star, 15 min; inhibition, % at 5 µM; 1% of 2,400 active; AID 652176;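 active means replicate-average signal at least 3 plate SD below neutral wells, shown as high inhibition, flagging enzyme-inhibiting false positives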;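 further: 0% = DMSO wells with enzyme and 100% = wells lacking enzyme; higher means stronger loss of beta-gal luminescence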
# Active calls of the source: *; / = no result shown. In the library only some 1.5% were active in any assay of this set; here they are far more common.
SMILES,EBI2 block,CCR6 antag,APJ antag,APJ agonist,CXCR6 inh,EBI2 antag conf,EBI2 ag,bGal cs
CCOc1ccccc1NC(=O)c1ccc(C(=O)Nc2ccccc2OCC)nc1,-21,-13,-3,0,-8,/,/,/
Cc1cccc(C)c1NC(=O)C(c1cccc2ccccc12)n1c(=O)c(-c2cc3ccccc3[nH]2)nc2ccccc21 (stereo unspecified),5,/,/,/,/,/,/,/
O=C(Nc1ccc2c(c1)OCCO2)C(c1cc2ccccc2o1)N1CCN(C/C=C/c2ccccc2)CC1 (stereo unspecified),39*,/,/,/,-3,7,-2,-6
CC(=O)Nc1cc(C(=O)OCC(=O)c2ccc(C)cc2)ccc1C,1,-19,-6,-2,26,/,/,/
O=C(Cc1ccc(Cl)cc1)Nc1cccc(-c2nnc(-c3ccco3)o2)c1,71*,14,0,-3,3,40,0,-17
O=C(CN1CCN(C(=O)C2CCN(C(=O)/C=C/c3ccccc3)CC2)CC1)Nc1ccc(F)cc1,62*,6,/,/,5,28,0,8
COc1cc(Br)cc(/C=C/c2ccc3cccc(O)c3n2)c1OC,32,36,27,-8,21,/,/,/
O=C(Cn1ccc(NC(=O)OCc2ccccc2)nc1=O)NCCN1CCOCC1,8,-6,22,-3,7,/,/,/
Cc1cccc(C2CC3(CC(C)(C)NC(=S)N3)Oc3cc(O)ccc32)c1 (stereo unspecified),0,18,10,-1,14,/,/,/
CC(=O)c1ccc2noc(-c3cccc(C)c3)c2c1,-8,-1,8,-1,-4,/,/,/
O=C(COC(=O)/C=C/c1ccc(Cl)cc1)NCCN1C(=O)CSC1=O,46*,16,3,-2,0,46,4,6
CCC(c1nnnn1-c1c(C)cccc1C)N1CCN(CC)CC1 (stereo unspecified),-3,/,/,/,6,/,/,/
COc1ccc(C2CCc3cc4c(cc3C2=NO)OCO4)cc1OC (stereo unspecified),-4,/,/,/,-11,/,/,/
O=C(CN1CCN(S(=O)(=O)c2ccc(Br)cc2)CC1)N/N=C/c1ccncc1,54*,4,19,-3,-17,32,0,7
COc1ccc(NC(=O)Cc2ccccc2)cn1,-2,6,0,0,-7,/,/,/
c1ccc(Nc2nc(NCC3CCCO3)c3ccccc3n2)cc1 (stereo unspecified),12,-11,-52,1,-5,/,/,/
CN(Cc1ccccc1)C(=O)COc1ccc2ccccc2c1,90*,0,-9,-3,-3,87*,-1,-14
OC(COc1ccc(Br)cc1)CN1CCN(c2ccccc2)CC1 (stereo unspecified),48*,0,8,-5,3,23,0,-12
O=C1C=C(c2ccc3c(c2)oc2ccccc23)C[C@@H](c2ccc3c(c2)OCO3)C1,71*,17,7,-6,2,64*,1,-3
Clc1ccc(-c2nnnn2-c2ccc(Cl)cc2)cc1,7,17,19,-5,-8,/,/,/
S=C(Nc1ccccc1)Nc1ccccn1,-2,/,/,/,5,/,/,/
COc1ccc(S(=O)(=O)Nc2cccc3c2O[C@H](CN(C)Cc2ccc(Cl)c(Cl)c2)[C@@H](C)CN([C@H](C)CO)C3=O)cc1,60*,13,1,-2,1,59*,-1,4
Cc1ccc([N+](=O)[O-])cc1NC(=O)c1c(-c2ccccc2)noc1C,6,13,-13,4,3,/,/,/
O=C(NC1CCCCCC1)c1c2c(nc3ccccc13)CCN(Cc1ccccc1)C2,9,1,-12,-1,15,/,/,/
Cc1cccc(C(=O)NCC(=O)OCCOc2ccccc2Cl)c1,1,4,-5,-4,1,/,/,/
SMILES,EBI2 block,CCR6 antag,APJ antag,APJ agonist,CXCR6 inh,EBI2 antag conf,EBI2 ag,bGal cs
COc1ccc(/C=C/C(=O)N2CCN(c3ccccn3)CC2)cc1,93*,5,12,-1,-3,76*,-2,-8
CC(C)(C)n1nnnc1C(c1cccs1)N(Cc1ccc(Cl)cc1)CC1CCCO1 (stereo unspecified),60*,14,5,-1,2,16,0,6
Nc1nn(-c2ccccc2)c(N)c1N=Nc1ccccc1,7,-3,-17,5,-2,/,/,/
O=C(c1ccc2ccccc2c1)N1CCN(c2ccccn2)CC1,56*,3,0,-2,9,42,1,9
Cc1ccc(CNC(=O)C2CCN(C(=O)Nc3ccc(C)cc3)CC2)cc1,62*,13,3,-3,2,29,0,10
O=C1OC=NC1=Cc1ccccc1,-1,16,/,/,-5,/,/,/
O=C(NC(=S)NNC(=O)c1ccccc1O)c1cccs1,-8,17,9,-4,12,/,/,/
CCc1nnc(NS(=O)(=O)c2ccc(NS(=O)(=O)c3ccccc3[N+](=O)[O-])cc2)s1,0,-2,3,-2,-30,/,/,/
O=C(CSC1=Nc2ccccc2C2CC=NN12)NCc1ccco1 (stereo unspecified),9,24,27,-8,11,/,/,/
O=C1C=C(c2cccc(Cl)c2)C[C@@H](c2ccc(Cl)cc2)C1,53*,25,-5,-3,2,25,-2,-6
Oc1ccc(C[C@H]2CNC(=S)N2C[C@H]2CCCN2C[C@H](Cc2ccccc2)N2C[C@H](Cc3ccccc3)N(CC3CCCCC3)C2=S)cc1,20,/,/,/,3,/,/,/
Cc1ccc(C(=O)C(C)Oc2ccc3ccc(=O)oc3c2)cc1 (stereo unspecified),11,28,1,-3,1,/,/,/
Cc1cccc(Nc2nc(N3CCCC3)nc(N3CCCC3)n2)c1,42*,-7,12,-4,-8,7,-1,-9
COc1ccc2cc(C(c3nnnn3C3CCCCC3)N3CCCCCC3)c3nnnn3c2c1 (stereo unspecified),54*,1,10,-6,10,20,0,7
Cc1c(C(=O)Oc2cccc3ccccc23)cnn1-c1ccccc1,31*,4,-6,-2,-1,4,0,2
